Compound activity from PubChem BioAssay.
procasp7 counter: procaspase-7 activators, primary screen, counter-screen for procaspase-3 activator project, biochemical, absorbance, HTS, human; activation, % at 8.5 µM; AID 463210, 2010; recombinant procaspase-7, Ac-DEVD-pNA absorbance 405 nm; D23A/D198A/D206A triple mutant, cannot self-cleave; scale: DMSO 0, 5 µM enzyme 100; Caspase-7 (Homo sapiens), P55210; 0.093% of 330,000 active;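 active = percent activation above the screen-wide mean plus 3 SD, cut at about 25% in these data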
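Assay system: Uncleavable procaspase-7 mutant enzyme | Input: 2 µM procaspase-7 mutant as dispensed | Timing: 1 h compound preincubation, 2 h substrate cleavage, 25 °C | Repeats: One well per compound | Control set: DMSO wells as 0%, DMSO with 5 µM added PC-7 as 100% | Technique: Epi-absorbance of released pNA at 405 nm, two timepoints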
proCasp3 act: activators of human procaspase-3 D3A mutant, primary screen, biochemical, absorbance, PC-3 D3A mutant, single concentration. Caspase-3 (Homo sapiens), P42574. recombinant procaspase-3 D3A, Ac-DEVD-pNA absorbance 405 nm. activation, % at 8.5 µM. 0.11% of 330,000 active. AID 463141, 2010;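 active = activation above the mean of all tested compounds plus 3 SD, cut at about 21% in these data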;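 also: 0% = DMSO alone and 100% = DMSO wells spiked with extra 5 µM PC-3 D3A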
Target sequence (P42574 whole entry D9A/D28A/D175A): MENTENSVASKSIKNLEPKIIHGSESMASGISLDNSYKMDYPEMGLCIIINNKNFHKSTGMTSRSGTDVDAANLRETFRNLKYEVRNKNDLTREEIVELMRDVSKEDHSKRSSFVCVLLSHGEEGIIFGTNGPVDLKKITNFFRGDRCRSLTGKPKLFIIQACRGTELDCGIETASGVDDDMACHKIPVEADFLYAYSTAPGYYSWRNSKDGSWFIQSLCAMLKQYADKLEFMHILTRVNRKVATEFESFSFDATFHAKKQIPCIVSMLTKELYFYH
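Assay system: Autoprocessing-dead procaspase-3 D3A mutant enzyme; also added: Ac-DEVD-pNA; doses: one concentration, 8.5 µM nominal, 0.8% DMSO; times: 1 h compound preincubation, 2 h substrate hydrolysis at 25 °C; technique: 405 nm absorbance of p-nitroaniline, reads at 0 and 120 min; measure: % activation between DMSO and enzyme-spiked controls; repeats: single replicate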
CHT block: inhibitors of human choline transporter CHT; High affinity choline transporter 1 (Homo sapiens), Q9GZV3; CHT-expressing cells, membrane potential dye, choline response; stronger effect = lower value; B-score at 10 µM; 0.86% of 310,000 active; AID 488975, 2010;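 active = B-score over 3 SD under the library average, and starting fluorescence ratio not unusually high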;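 also: choline stimulus applied at its EC90 after an EC20 pre-addition; B-score computed on integrated fluorescence ratio after choline addition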
CHT PAM: CHT positive allosteric modulators, primary screen, cell-based, membrane potential dye, choline EC20. B-score at 10 µM. AID 488977, 2010. 0.49% of 310,000 active. CHT-expressing cells; stronger effect = higher value; LV-AA mutant CHT in HEK293 cells. High affinity choline transporter 1 (Homo sapiens), Q9GZV3;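 active = initial fluorescence not abnormally high and integrated response B-score, plate-corrected, over 3 SD above library mean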
CHT block conf: CHT inhibitors, confirmation, cell-based, membrane potential dye, duplicate. CHT activity remaining % of control (stronger effect = lower value), % at 10 µM. shares compounds with CHT block. CHT-expressing cells, choline membrane potential dye; LV-to-AA substituted CHT, HEK293 cells. AID 493221, 2011. 70% of 2,400 active;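 active = choline transporter activity left, mean of duplicates at 10 µM, below buffer-only control mean minus 3 SD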;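 also: depolarization triggered by choline at its EC90 following an EC20 pre-addition; 0% = hemicholinium-3 full block and 100% = buffer-only control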
HEK293 MPD ctr: membrane potential effects in parental HEK293, counter-screen for CHT inhibitor project, cell-based, membrane potential dye | shares compounds with CHT block | choline response; active = decrease or increase beyond buffer ±3SD | membrane potential ratio readout (active if shifted either direction beyond buffer ±3SD; no single direction) at 10 µM | 4% of 2,400 active | AID 493222, 2011;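 also: parental cells lack the transporter so any hit is non-specific; ratio is peak minus trough fluorescence over baseline after EC90 choline challenge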
* marks the source's active call; other numbers are inactive results. This is a sample that favours compounds with a hit; in the whole collection about 1.3% have one here.

Results for CC(C(=O)Nc1ccccc1Cl)N(c1ccccc1)S(C)(=O)=O (stereo unspecified) ?
procasp7 counter: 7.1; proCasp3 act: 1.8; CHT block: inactive; CHT PAM: inactive

Results for Cc1ccc(-c2nnc(N3CC(C)OC(C)C3)c3ccccc23)cc1 (stereo unspecified) ?
procasp7 counter: -1.3; proCasp3 act: -0.7; CHT block: -7.54*; CHT PAM: inactive; CHT block conf: 58.6%*; HEK293 MPD ctr: inactive

How did COC(=O)CN1C(=O)COc2ccc(S(=O)(=O)NCc3ccc(Cl)cc3)cc21 do in these assays?
procasp7 counter: 2.4; proCasp3 act: 4.4; CHT block: -6.08*; CHT PAM: inactive; CHT block conf: inactive; HEK293 MPD ctr: inactive

How did CN(CC(O)Cn1c2ccccc2c2ccccc21)S(C)(=O)=O (stereo unspecified) do in these assays?
procasp7 counter: -7.2; proCasp3 act: -2.1; CHT block: inactive; CHT PAM: inactive

What do the screens show for `CCOC(=O)C1CCN(Cc2c(O)c3ccccc3oc2=O)CC1`?
procasp7 counter: -13.5; proCasp3 act: 0.0; CHT block: -5.9*; CHT PAM: inactive; CHT block conf: 65.1%*; HEK293 MPD ctr: inactive

What do the screens show for `O=C1NC(=O)C(CC(=O)N(Cc2ccco2)C2(C(=O)NC3CCCC3)CCCCC2)N1` (stereo unspecified)?
procasp7 counter: 4.9; proCasp3 act: 3.6; CHT block: inactive; CHT PAM: inactive

Results for COc1ccc(C(=O)OCC(=O)NC(C)CCc2ccccc2)c(OC)c1 (stereo unspecified) ?
procasp7 counter: -9.7; proCasp3 act: -4.6; CHT block: -5.73*; CHT PAM: inactive; CHT block conf: inactive; HEK293 MPD ctr: inactive

What do the screens show for `Cc1cc(NC(=O)CSCC(=O)Nc2nc3ccccc3s2)no1`?
procasp7 counter: 5.8; proCasp3 act: 13.1

How did CCOc1ccc(Nc2cc(C)nc(-n3nc(C)cc3C)n2)cc1 do in these assays?
procasp7 counter: -0.5; proCasp3 act: 4.6; CHT block: -6.12*; CHT PAM: inactive; CHT block conf: inactive; HEK293 MPD ctr: inactive

What do the screens show for `CN(Cc1ccc(Cl)c(Cl)c1)C(=O)C1=CC=CN2CCS(=O)(=O)N=C12`?
procasp7 counter: 5.4; proCasp3 act: -1.6

How did CCn1c(Oc2ccc(F)cc2)nc2c1c(=O)n(C)c(=O)n2C do in these assays?
procasp7 counter: 11.5; proCasp3 act: -9.9; CHT block: inactive; CHT PAM: inactive

How did Cc1ccc(NC(=S)Nc2cccc3cnccc23)cc1C do in these assays?
procasp7 counter: -24.4; proCasp3 act: -6.6; CHT block: -5.89*; CHT PAM: inactive; CHT block conf: 54.1%*; HEK293 MPD ctr: inactive

Results for CCOC(CNC(=O)c1ccc2c(c1)ncn2-c1ccc(F)c(F)c1)OCC ?
procasp7 counter: -5.6; proCasp3 act: -5.4; CHT block: inactive; CHT PAM: inactive

What do the screens show for `CCCc1nc(NCCO)c(C#N)c2c1CCCC2`?
procasp7 counter: 0.9; proCasp3 act: -8.5; CHT block: -8.02*; CHT PAM: inactive; CHT block conf: inactive; HEK293 MPD ctr: inactive
